Results pooled from the literature.
Compare with care: the assays were run in different laboratories.
Organism: Severe acute respiratory syndrome coronavirus 2

CC(C)=CCC[C@](C)(O)[C@H]1CC[C@]2(C)[C@@H]1CC[C@@H]1[C@@]3(C)CCC(=O)C(C)(C)[C@@H]3CC[C@]12C — inhibition (viral replication, inhibitor; Calu-3; 50 µM): 99.5%
CC1=C(C/C=C(\C)CC/C=C(\C)Cc2ccc3ccccc3c2)C(=O)c2ccccc2C1=O — inhibition (viral replication, inhibitor; VeroE6/TMPRSS2; 100 µM, 72 h): 39%
[H]/N=C(/N)SCCCn1cc(C2=C(c3cn(C)c4ccccc34)C(=O)NC2=O)c2ccccc21 — inhibition (viral replication; Vero C1008; 50 µM): 15%
Cc1cc(O)c(C=O)c2c1C(=O)Oc1c(cc3c(c1C)C(=O)CC(C)(C)O3)O2 — inhibition (viral replication, inhibitor; Calu-3; 50 µM): 99.5%
O=c1[nH]c(=O)n([C@@H]2O[C@H](CO)[C@@H](O)[C@@H]2O)cc1/C=C/Br — inhibition (viral replication, inhibitor; Vero C1008; 1 µM): 52.6%
Oc1c(I)cc(Cl)c2cccnc12 — inhibition (viral replication, inhibitor; Vero C1008; 30 µM): 91.8%
Cn1c(C(=O)Nc2ccc(Cl)cc2)cc2c(=O)n3ccccc3nc21 — inhibition (viral replication; Vero; 1 µM): 74.7%
CC1=C(C/C=C(\C)CC/C=C(\C)Cc2cccc(C(C)C)c2)C(=O)c2ccccc2C1=O — inhibition (viral replication, inhibitor; VeroE6/TMPRSS2; 100 µM, 72 h): 48%
CCCc1nc2ccc(N(CCC)C(=O)c3ccccc3)cc2c(=O)n1Cc1ccc(-c2ccccc2-c2nnn[nH]2)cc1 — inhibition (viral replication, inhibitor; Vero C1008; 1 µM): 54.3%
CC1(C)CCC[C@]2(C)O[C@H]3CC[C@@]4(C)[C@@H](CC[C@]5(C)[C@@H]4CC[C@]4(C)c6c(C(O)C(=O)O)ccc(O)c6C[C@@H]54)[C@]3(C)CC[C@@H]12 (some centres unmarked) — inhibition (viral replication, inhibitor; Calu-3; 50 µM): 0%
CC(C)=CCc1c(O)ccc(C(=O)/C=C/c2ccc(O)cc2)c1O — inhibition (cytopathic effect, inhibitor; Vero C1008; 50 µM): 0%
O=C(O)C1=CC(=C(c2ccc(O)c(C(=O)O)c2)c2ccc(O)c(C(=O)O)c2)C=CC1=O — inhibition (viral replication; Vero C1008; 50 µM): 80%
C=C(C)[C@]12C[C@@H](C)[C@@]34O[C@](Cc5ccccc5)(O[C@@H]1[C@@H]3C=C(COC(=O)Cc1ccc(O)c(OC)c1)C[C@]1(O)C(=O)C(C)=C[C@@H]41)O2 — inhibition (viral replication, inhibitor; Vero C1008; 1 µM): 53.2%
Cc1cc(NC(=O)c2cc3c(=O)n4cccc(C)c4nc3n2C)ccc1Br — inhibition (viral replication; Vero; 10 nM): 8.19%
Br.CN=c1nc(-c2ccc(OC)c(OC)c2)n(-c2ccc(F)cc2)s1 — inhibition (viral replication, inhibitor, qPCR; Vero C1008; 50 µM, 24 h): 35.6%
O=C(/C=C/c1ccc(O)c(O)c1/C=C/c1ccc(O)c(O)c1)O[C@H](Cc1ccc(O)c(O)c1)C(=O)O — inhibition (cytopathic effect; Vero C1008; 6.25 µM): 0%
C=C1C[C@H]2[C@@](C)(C(=O)C(O)=C3C(C)(C)C(=O)CC[C@@]32C)[C@@H]2C(=O)O[C@@](C)(C(=O)OC)C(=O)[C@@]12C — inhibition (viral replication, inhibitor; Calu-3; 50 µM): 82.1%
NC[C@@H]1O[C@H](O[C@H]2[C@@H](O)[C@H](O[C@@H]3[C@@H](O)[C@H](N)C[C@H](N)[C@H]3O[C@H]3O[C@H](CO)[C@@H](O)[C@H](O)[C@H]3N)O[C@@H]2CO)[C@H](N)[C@@H](O)[C@@H]1O — inhibition (viral replication; Vero C1008; 50 µM): 2%
O=C(Nc1ccccc1F)c1cc2c(=O)n3ccccc3nc2n1Cc1ccccc1 — inhibition (viral replication; Vero; 10 µM): 96.6%
O=C(O[C@@H]1Cc2c(O)cc(O)cc2O[C@@H]1c1cc(O)c(O)c(O)c1)c1cc(O)c(O)c(O)c1 — inhibition (cytopathic effect; Vero C1008; 25 µM): 25%
NS(=O)(=O)c1ccc(N2N=C(C(F)(F)F)CC2c2c[nH]c3cc(Cl)ccc23)cc1 (centres unmarked) — inhibition (viral replication, inhibitor; Vero C1008; 1 µM): 40.9%
COc1ccc(C[C@@H]2c3cc(Oc4cc(C[C@@H]5c6cc(O)c(OC)cc6CCN5C)ccc4O)c(OC)cc3CCN2C)cc1 — inhibition (cytopathic effect; Vero C1008; 3.125 µM): 0%
O=C(Nc1ccc(C(F)(F)F)cc1)c1cc(Cl)c(F)cc1O — inhibition (viral replication, inhibitor; Vero C1008; 1 µM): 90%
O=C(O)c1cnc2n1CCc1ccccc1C2=C1CCN(CCc2ccc(OCc3ccc4ccccc4n3)cc2)CC1 — inhibition (viral replication, inhibitor; Vero C1008; 1 µM): 50.3%
O=C(CCCN1CCC(O)(c2ccc(Cl)cc2)CC1)c1ccc(F)cc1 — inhibition (viral replication; Vero C1008; 50 µM): 3%
Cc1ccc(NC(=O)c2cc3c(=O)n4cccc(C)c4nc3n2C)cc1Cl — inhibition (viral replication; Vero; 0.1 µM): 67.4%
CCN(CC)CCCC(C)Nc1ccnc2cc(Cl)ccc12 (centres unmarked) — inhibition (viral replication, inhibitor; Vero C1008; 1 µM): 48.7%
Cn1c(C(=O)Nc2ccc3c(c2)OCCO3)cc2c(=O)n3ccccc3nc21 — inhibition (viral replication; Vero; 1 µM): 74.7%
NCC[C@H](O)C(=O)N[C@@H]1C[C@H](N)[C@@H](O[C@H]2O[C@H](CN)[C@@H](O)[C@H](O)[C@H]2O)[C@H](O)[C@H]1O[C@H]1O[C@H](CO)[C@@H](O)[C@H](N)[C@H]1O — inhibition (viral replication; Vero C1008; 50 µM): 3%
CC(=O)c1cccc(NC(=O)c2cc3c(=O)n4ccccc4nc3n2C)c1 — inhibition (viral replication; Vero; 10 nM): 43.8%
C=C[C@@](C)(/C=C/c1ccc(O)cc1)CCC=C(C)C — inhibition (cytopathic effect; Vero C1008; 50 µM): 0%
CCc1ccc(NC(=O)c2cc3c(=O)n4ccccc4nc3n2C)cc1 — inhibition (viral replication; Vero; 0.1 µM): 51.5%
O=C(NCCN1CCCC1)c1cc(-c2ccc(CN3CCOCC3)cc2)nc2ccc(F)cc12 — inhibition (viral replication, inhibitor; Vero C1008; 1 µM): 45.8%
Cc1cccn2c(=O)c3cc(C(=O)Nc4ccc(N(C)C)cc4)n(C)c3nc12 — inhibition (viral replication; Vero; 1 nM): 2.51%
CCOC(=O)c1ccc(C#Cc2ccc3c(c2)C(C)(C)CCS3)nc1 — inhibition (viral replication, inhibitor; Vero C1008; 1 µM): 49.9%
